Measurements: ChEMBL document CHEMBL2424632, “Substituted 2-hydroxy-N-(arylalkyl)benzamides induce apoptosis in cancer cell lines” (Eur J Med Chem, 2013)
Calls of active or inactive are those of the source. No cut-off for these calls is given here.

How the values were obtained:
[1] = tested on: K562; assay: Cytotoxicity against human K562 cells after 72 hrs by calcein-AM assay; type: functional, cell-based; details: K562, 72 h
[2] = tested on: MCF7; assay: Cytotoxicity against human MCF7 cells after 72 hrs by calcein-AM assay; type: functional, cell-based; details: MCF7, 72 h
[3] = tested on: HeLa; assay: Cytotoxicity against human HeLa cells after 72 hrs by calcein-AM assay; type: functional, cell-based
[4] = tested on: G-361; assay: Induction of apoptosis in human G361 cells assessed as caspase-3/7 activation at 2 uM after 24 hrs by fluorescence assay relative to control; type: functional
Procedure, shortened: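 G361 cells seeded at 20,000 per well overnight, then exposed 24 h to compound at 2 µM final. 3x caspase-3/7 buffer (HEPES pH 7.4, NaCl, KCl, MgCl2, EGTA, NP-40, CHAPS, sucrose, DTT, PMSF) with Ac-DEVD-AMC substrate added; incubated 37 °C, fluorescence read after 4 h at 346/442 nm; activity expressed relative to untreated cells.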

[5] = tested on: G-361; assay: Cytotoxicity against human G361 cells after 72 hrs by calcein-AM assay; type: functional, cell-based; details: G-361, 72 h
[6] = tested on: HOS; assay: Cytotoxicity against human HOS cells after 72 hrs by calcein-AM assay; type: functional, cell-based
[7] = tested on: HCT-116; assay: Cytotoxicity against human HCT116 cells after 72 hrs by calcein-AM assay; type: functional, cell-based; details: HCT-116, 72 h
[8] = tested on: G-361; assay: Induction of apoptosis in human G361 cells; type: functional, cell-based
[9] = tested on: G-361; assay: Cell cycle arrest in human G361 cells assessed as decrease in S phase population at 0.25 to 4 uM after 24 hrs by propidium iodide staining-based flow cytometric analysis in presence of BrdU; type: functional
Procedure, shortened: (§1)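 Asynchronously growing cells treated 24 h; cultures pulse-labelled with 10 µM BrdU for 30 min at 37 °C before harvest, washed in PBS, fixed in 70% ethanol, denatured in 2 M HCl, neutralized, stained with fluorescein anti-BrdU antibody then propidium iodide; flow cytometry with 488 nm laser; sub-G1 and BrdU-positive S-phase fractions scored.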

[10] = tested on: G-361; assay: Effect on CDK2 protein expression in human G361 cells at 0.22 to 6 uM after 24 hrs by immunoblotting analysis; type: functional, cell-based
Procedure, shortened: (§2)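 Asynchronous G361 cells exposed 24 h; lysates made by harvesting in Laemmli sample buffer, resolved by SDS-PAGE, electroblotted to nitrocellulose, blocked, probed overnight with specific primary antibodies, then peroxidase-conjugated secondary antibodies; actin served as loading control.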

[11] = tested on: G-361; assay: Effect on cyclin E protein expression in human G361 cells at 0.22 to 6 uM after 24 hrs by immunoblotting analysis; type: functional, cell-based; procedure, shortened: as §2
[12] = tested on: G-361; assay: Upregulation of p27KIP1 protein expression in human G361 cells at 2 to 6 uM after 24 hrs by immunoblotting analysis; type: functional, cell-based; procedure, shortened: as §2
[13] = tested on: G-361; assay: Induction of autophagy in human G361 cells assessed as fragmentation of LC3 at 0.2 to 6 uM after 24 hrs by immunoblotting analysis; type: functional, cell-based; procedure, shortened: as §2
[14] = tested on: G-361; assay: Upregulation of p27KIP1 protein expression in human G361 cells at 670 nM after 24 hrs by immunoblotting analysis; type: functional, cell-based; procedure, shortened: as §2
[15] = tested on: G-361; assay: Downregulation of p53 protein expression in human G361 cells at 0.2 to 6 uM after 24 hrs by immunoblotting analysis; type: functional, cell-based; procedure, shortened: as §2
[16] = tested on: G-361; assay: Effect on CDK1 protein expression in human G361 cells at 0.22 to 6 uM after 24 hrs by immunoblotting analysis; type: functional, cell-based; procedure, shortened: as §2
[17] = tested on: G-361; assay: Downregulation of cyclin B protein expression in human G361 cells at 0.22 to 6 uM after 24 hrs by immunoblotting analysis; type: functional, cell-based; procedure, shortened: as §2
[18] = tested on: G-361; assay: Induction of apoptosis in human G361 cells assessed as increase in p53 mRNA level; type: functional, cell-based
[19] = tested on: G-361; assay: Induction of apoptosis in human G361 cells assessed as decrease in caspase-3 zymogene at 0.2 to 6 uM after 24 hrs by immunoblotting analysis; type: functional, cell-based; procedure, shortened: as §2
[20] = tested on: G-361; assay: Cell cycle arrest in human G361 cells assessed as increase in sub-G1 phase population at 1 to 4 uM after 24 hrs by propidium iodide staining-based flow cytometric analysis in presence of BrdU; type: functional; procedure, shortened: as §1
[21] = tested on: G-361; assay: Induction of apoptosis in human G361 cells assessed as increase in BCL-2 protein expression at 0.2 to 6 uM after 24 hrs by immunoblotting analysis; type: functional, cell-based; procedure, shortened: as §2
[22] = tested on: G-361; assay: Induction of apoptosis in human G361 cells assessed as decrease in BCL-XL protein expression after 24 hrs by immunoblotting analysis; type: functional, cell-based; procedure, shortened: as §2
[23] = tested on: G-361; assay: Downregulation of CDK4 protein expression in human G361 cells at 0.22 to 6 uM after 24 hrs by immunoblotting analysis; type: functional, cell-based; procedure, shortened: as §2
[24] = tested on: G-361; assay: Induction of apoptosis in human G361 cells assessed as PARP-1 cleavage at 0.2 to 6 uM after 24 hrs by immunoblotting analysis; type: functional, cell-based; procedure, shortened: as §2
[25] = tested on: G-361; assay: Induction of apoptosis in human G361 cells assessed as increase in p53 protein level at 0.2 to 6 uM after 24 hrs by immunoblotting analysis; type: functional, cell-based; procedure, shortened: as §2
[26] = tested on: G-361; assay: Induction of apoptosis in human G361 cells assessed as decrease in caspase-7 zymogene at 0.2 to 6 uM after 24 hrs by immunoblotting analysis; type: functional, cell-based; procedure, shortened: as §2
[27] = target: Mitogen-activated protein kinase; ERK1/ERK2 (Homo sapiens) (UniProt P27361+P28482); assay: Inhibition of ERK1/2 phosphorylation at Thr202/Tyr204 in human G361 cells at 0.22 to 6 uM after 24 hrs by immunoblotting analysis; type: cell-based; details: G-361; procedure, shortened: as §2
[28] = tested on: G-361; assay: Downregulation of cyclin A protein expression in human G361 cells at 0.22 to 6 uM after 24 hrs by immunoblotting analysis; type: functional, cell-based; procedure, shortened: as §2
[29] = target: RAC-alpha serine/threonine-protein kinase (Homo sapiens) (UniProt P31749); assay: Inhibition of AKT phosphorylation at Ser473 in human G361 cells at 0.22 to 6 uM after 24 hrs by immunoblotting analysis; type: cell-based; details: G-361; procedure, shortened: as §2
[30] = tested on: G-361; assay: Downregulation of MDM2 protein expression in human G361 cells at 0.2 to 6 uM after 24 hrs by immunoblotting analysis; type: functional, cell-based; procedure, shortened: as §2
[31] = tested on: G-361; assay: Induction of apoptosis in human G361 cells assessed as caspase-9 cleavage at 0.2 to 6 uM after 24 hrs by immunoblotting analysis; type: functional, cell-based; procedure, shortened: as §2

RAC-alpha serine/threonine-protein kinase (Homo sapiens), sequence (P31749 whole entry): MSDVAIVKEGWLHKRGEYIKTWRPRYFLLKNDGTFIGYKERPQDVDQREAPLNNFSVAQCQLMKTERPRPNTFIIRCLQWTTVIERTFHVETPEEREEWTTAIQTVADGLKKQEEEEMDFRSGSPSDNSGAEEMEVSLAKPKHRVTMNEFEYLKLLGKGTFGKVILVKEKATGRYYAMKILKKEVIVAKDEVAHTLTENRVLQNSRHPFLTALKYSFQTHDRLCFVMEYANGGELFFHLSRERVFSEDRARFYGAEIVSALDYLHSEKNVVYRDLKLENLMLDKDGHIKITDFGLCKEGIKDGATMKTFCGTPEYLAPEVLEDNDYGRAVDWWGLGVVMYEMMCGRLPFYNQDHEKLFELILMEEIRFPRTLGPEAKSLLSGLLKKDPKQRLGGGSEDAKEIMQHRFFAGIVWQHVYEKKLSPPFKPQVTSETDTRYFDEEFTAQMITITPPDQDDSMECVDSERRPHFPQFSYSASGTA
Mitogen-activated protein kinase; ERK1/ERK2 (Homo sapiens), sequence (P27361 whole entry, looked up): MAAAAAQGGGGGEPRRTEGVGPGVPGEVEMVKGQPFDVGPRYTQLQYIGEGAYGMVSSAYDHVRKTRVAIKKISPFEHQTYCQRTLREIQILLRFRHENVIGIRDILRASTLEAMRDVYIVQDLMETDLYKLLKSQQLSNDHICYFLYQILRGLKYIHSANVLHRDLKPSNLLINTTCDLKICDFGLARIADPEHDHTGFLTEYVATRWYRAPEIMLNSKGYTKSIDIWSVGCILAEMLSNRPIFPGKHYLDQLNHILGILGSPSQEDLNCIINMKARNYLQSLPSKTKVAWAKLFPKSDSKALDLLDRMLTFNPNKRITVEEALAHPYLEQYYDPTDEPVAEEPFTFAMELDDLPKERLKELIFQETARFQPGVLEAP
Mitogen-activated protein kinase; ERK1/ERK2 (Homo sapiens), sequence (P28482 whole entry, looked up): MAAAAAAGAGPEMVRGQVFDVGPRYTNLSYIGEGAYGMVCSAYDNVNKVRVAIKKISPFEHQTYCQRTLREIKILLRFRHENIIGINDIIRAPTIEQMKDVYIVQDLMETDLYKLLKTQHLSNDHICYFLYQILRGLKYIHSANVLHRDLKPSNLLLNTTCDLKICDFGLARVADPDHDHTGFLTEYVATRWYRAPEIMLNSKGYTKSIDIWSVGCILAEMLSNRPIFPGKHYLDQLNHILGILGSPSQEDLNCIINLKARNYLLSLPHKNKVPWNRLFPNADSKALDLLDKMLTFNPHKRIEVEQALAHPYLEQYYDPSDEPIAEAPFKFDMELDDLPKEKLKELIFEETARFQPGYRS

## C[C@@H](NC(=O)c1cc(Cl)ccc1O)C(=O)Nc1ccc(Cl)cc1
[1]
  IC50: > 20 µM
[2]
  IC50: > 20 µM

## CC(C)[C@H](NC(=O)c1ccc(Cl)cc1O)C(=O)Nc1ccc(Br)cc1
[1]
  IC50: > 10 µM
[2]
  IC50: > 10 µM

## O=C(N[C@H](Cc1ccccc1)C(=O)Nc1ccc(Cl)cc1)c1ccc(Cl)cc1O
[1]
  IC50: > 10 µM
[2]
  IC50: > 10 µM

## O=C(N[C@@H](Cc1ccccc1)C(=O)Nc1cccc(Cl)c1)c1cc(Cl)ccc1O
[1]
  IC50: > 10 µM
[2]
  IC50: > 10 µM

## CC(C)[C@H](NC(=O)c1cc(Cl)ccc1O)C(=O)Nc1ccccc1
[1]
  IC50: > 10 µM
[2]
  IC50: > 10 µM

## CC(C)[C@H](NC(=O)c1cc(Cl)ccc1O)C(=O)Nc1ccc(Cl)c(Cl)c1
[1]
  IC50: > 10 µM
[2]
  IC50: > 10 µM

## CC(C)(C)[C@H](NC(=O)c1cc(Cl)ccc1O)C(=O)Nc1cccc(C(F)(F)F)c1
[3]
  IC50: 6.5 µM
[4]
  Activity: Active
[5]
  IC50: 8.3 µM
[1]
  IC50: 5.9 µM
[6]
  IC50: 7.8 µM
[2]
  IC50: 8.8 µM
[7]
  IC50: 5.4 µM

## O=C(N[C@@H](Cc1ccccc1)C(=O)Nc1ccc(Cl)cc1)c1ccc(Cl)cc1O
[1]
  IC50: > 10 µM
[2]
  IC50: 9.1 µM

## CC(C)[C@@H](NC(=O)c1cc(Cl)ccc1O)C(=O)Nc1cccc(Cl)c1
[1]
  IC50: > 10 µM
[2]
  IC50: > 10 µM

## C[C@H](NC(=O)c1ccc(Cl)cc1O)C(=O)Nc1ccc(C(F)(F)F)cc1
[1]
  IC50: > 12.5 µM
[2]
  IC50: > 12.5 µM

## CC(C)[C@H](NC(=O)c1ccc(Cl)cc1O)C(=O)Nc1ccc(Cl)c(Cl)c1
[1]
  IC50: > 10 µM
[2]
  IC50: > 10 µM

## O=C(N[C@@H](CC1CCCCC1)C(=O)Nc1cccc(C(F)(F)F)c1)c1cc(Cl)ccc1O
[3]
  IC50: 1.3 µM
[4]
  fold change (FC): >10
[5]
  IC50: 1.3 µM
[1]
  IC50: 3.4 µM
[6]
  IC50: 3.4 µM
[2]
  IC50: 2.3 µM
[7]
  IC50: 1.5 µM

## O=C(N[C@@H](Cc1ccccc1)C(=O)Nc1ccc(Cl)c(Cl)c1)c1ccc(Cl)cc1O
[1]
  IC50: > 10 µM
[2]
  IC50: 7.3 µM

## O=C(N[C@H](Cc1ccccc1)C(=O)Nc1ccc(Cl)cc1)c1cc(Cl)ccc1O
[3]
  IC50: 1.1 µM
[8]
  Activity: Dose-dependent effect
[9]
  Activity: Active
[4]
  fold change (FC): >10
[5]
  IC50: 1.3 µM
[10]
  Activity: Active
[1]
  IC50: 2.5 µM
[11]
  Activity: Active
[12]
  Activity: inactive
[13]
  Activity: Active
[6]
  IC50: 2.5 µM
[14]
  Activity: Active
[15]
  Activity: Active
[16]
  Activity: Active
[17]
  Activity: Active
[18]
  Activity: inactive
[19]
  Activity: Active
[2]
  IC50: 3.5 µM
[20]
  Activity: Active
[21]
  Activity: Active
[22]
  Activity: Dose-dependent effect
[23]
  Activity: Active
[24]
  Activity: Active
[25]
  Activity: inactive
[26]
  Activity: Active
[7]
  IC50: 1.7 µM
[27]
  inhibition: Active
[28]
  Activity: Active
[29]
  inhibition: Active
[30]
  Activity: Active
[31]
  Activity: Active

## CC(C)[C@H](NC(=O)c1cc(Cl)ccc1O)C(=O)Nc1ccc(C(F)(F)F)cc1
[3]
  IC50: 5.4 µM
[4]
  Activity: Active
[5]
  IC50: 6.6 µM
[1]
  IC50: 4.5 µM
[6]
  IC50: 7 µM
[2]
  IC50: 7.3 µM
[7]
  IC50: 5.9 µM

## O=C(CNC(=O)c1cc(Cl)ccc1O)Nc1cccc(Cl)c1
[1]
  IC50: > 10 µM
[2]
  IC50: > 10 µM

## C[C@@H](NC(=O)c1ccc(Cl)cc1O)C(=O)Nc1ccc(Cl)cc1
[1]
  IC50: > 10 µM
[2]
  IC50: > 10 µM
